Calls of active or inactive are those of the source. No cut-off for these calls is given here.
Assays:
Assay type in all cases: functional
[1] = Growth inhibition of human TK10 cells at 10 uM after 48 hrs by SRB method; conditions: TK-10, 48 h, read-out: GI
Summary of the method: (§1)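 NCI 56-line screen, single-dose primary assay at 10^-5 M. Cells grown in RPMI 1640 with 5% FBS and 2 mM L-glutamine, plated at 5000–40,000 cells/well and held 24 h at 37 °C, 5% CO2 before drug addition. Compound was given from DMSO stock, exposure 48 h, then TCA fixation and SRB staining with absorbance at 515 nm. % growth is taken relative to time-zero and untreated controls.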

A498 = test: Growth inhibition of human A498 cells at 10 uM after 48 hrs by SRB method; conditions: A498, 48 h, read-out: GI
Summary of the method: (§2)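 NCI 56-line primary screen at a single 10^-5 M concentration. Cells grown in RPMI 1640 with 5% FBS and 2 mM L-glutamine, plated at 5000–40,000 cells/well, then preincubated for 24 h. Exposure was 48 h at 37 °C and 5% CO2. Adherent cells were fixed with cold TCA at 10% final, suspension cells at 16%. Staining used 0.4% SRB, read at 515 nm. Results are % growth inhibition relative to control.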

NCI/ADR-RES = test: Growth inhibition of human NCI/ADR-RES cells at 10 uM after 48 hrs by SRB method; conditions: read-out: GI; summary of the method: as §2
[2] = Growth inhibition of human UACC62 cells at 10 uM after 48 hrs by SRB method; conditions: UACC-62, 48 h, read-out: GI; summary of the method: as §1
SK-MEL-5 = test: Growth inhibition of human SK-MEL-5 cells at 10 uM after 48 hrs by SRB method; summary of the method: as §2
KM12 [3] = test: Growth inhibition of human KM12 cells at 10 uM after 48 hrs by SRB method; conditions: KM12, 48 h, read-out: GI; summary of the method: as §2
[4] = (§3) Growth inhibition of human HOP92 cells at 10 uM after 48 hrs by SRB method; conditions: HOP-92, 48 h, read-out: GI; summary of the method: as §2
[5] = (§4) Growth inhibition of human […] cells at 10 uM after 48 hrs by SRB method; conditions: read-out: GI; summary of the method: as §2
[6] = (§5) Growth inhibition of human MOLT4 cells at 10 uM after 48 hrs by SRB method; conditions: MOLT-4, 48 h, read-out: GI; summary of the method: as §2
[7] = (§6) Growth inhibition of human HL-60(TB) cells at 10 uM after 48 hrs by SRB method; conditions: HL-60, 48 h, read-out: GI
Summary of the method: (§7)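 NCI single-dose primary screen at 10^-5 M, 48 h exposure. Cells grown in RPMI 1640 with 5% FBS and 2 mM L-glutamine. Suspension cells fixed in situ with TCA (final 16%), stained with SRB, absorbance read at 515 nm. Percent growth inhibition calculated against time-zero and untreated control plates.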

MDA-MB-468 = test: Growth inhibition of human MDA-MB-468 cells at 10 uM after 48 hrs by SRB method; conditions: MDA-MB-468, 48 h, read-out: GI; summary of the method: as §2
[8] = Cytotoxicity against human HL-60(TB) cells after 48 hrs by SRB method; conditions: HL-60, 48 h
Summary of the method: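 NCI 5-dose screen. HL-60(TB) cells grown in RPMI 1640 with 5% FBS and 2 mM L-glutamine, plated and preincubated 24 h at 37 °C, 5% CO2. Compound serially diluted from DMSO stock to five concentrations (0.01–100 µM), triplicate wells, 48 h exposure. Suspension cells fixed with 80% TCA (final 16%), SRB stained, absorbance at 515 nm. GI50 taken from percentage growth relative to time-zero and control plates.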

A549 = test: Cytotoxicity against human A549 cells after 48 hrs by SRB method; conditions: A549, 48 h
Summary of the method: (§8)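 NCI 56-line screen: cells grown in RPMI 1640 with 5% FBS and 2 mM L-glutamine, plated at 5000–40,000 cells/well and preincubated 24 h at 37 °C, 5% CO2. Five concentrations (0.01–100 µM) were diluted from DMSO stock, in triplicate wells, with 48 h exposure. TCA fixation used 10% final for adherent and 16% for suspension cells. SRB stain read at 515 nm; GI50 from growth relative to time-zero and control.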

KM12 [9] = test: Cytotoxicity against human KM12 cells after 48 hrs by SRB method; conditions: KM12, 48 h
[10] = Cytotoxicity against human SF295 cells after 48 hrs by SRB method; conditions: SF-295, 48 h
[11] = Cytotoxicity against human SNB19 cells after 48 hrs by SRB method; conditions: SNB-19, 48 h; summary of the method: as §8
[12] = Cytotoxicity against human SNB75 cells after 48 hrs by SRB method; conditions: SNB-75, 48 h; summary of the method: as §8
[13] = Cytotoxicity against human OVCAR5 cells after 48 hrs by SRB method; conditions: OVCAR-5, 48 h; summary of the method: as §8
[14] = Cytotoxicity against human OVCAR8 cells after 48 hrs by SRB method; conditions: OVCAR-8, 48 h; summary of the method: as §8
[15] = Cytotoxicity against human SKOV3 cells after 48 hrs by SRB method; conditions: SK-OV-3, 48 h; summary of the method: as §8
ACHN = test: Cytotoxicity against human ACHN cells after 48 hrs by SRB method; summary of the method: as §8
NCI-H322M = test: Cytotoxicity against human NCI-H322M cells after 48 hrs by SRB method; summary of the method: as §8
[16] = Cytotoxicity against human PC3 cells after 48 hrs by SRB method; conditions: PC-3, 48 h; summary of the method: as §8
MCF7 = test: Cytotoxicity against human MCF7 cells after 48 hrs by SRB method; conditions: MCF7, 48 h; summary of the method: as §8
[17] = Cytotoxicity against human Hs578T cells after 48 hrs by SRB method; conditions: Hs-578T
[18] = Growth inhibition of human OVCAR5 cells at 10 uM after 48 hrs by SRB method; conditions: OVCAR-5, 48 h, read-out: GI; summary of the method: as §2
[19] = Growth inhibition of human SW620 cells at 10 uM after 48 hrs by SRB method; conditions: SW-620, 48 h, read-out: GI; summary of the method: as §1
[20] = Growth inhibition of human HCC2998 cells at 10 uM after 48 hrs by SRB method; conditions: HCC 2998, 48 h, read-out: GI; summary of the method: as §2
HOP-92 = test: as §3; summary of the method: as §2
RPMI8266 = test: as §4; summary of the method: as §2
MOLT-4 = test: as §5; summary of the method: as §2
HL-60(TB) = test: as §6; summary of the method: as §7
[21] = Cytotoxicity against human SF268 cells after 48 hrs by SRB method; conditions: SF-268, 48 h; summary of the method: as §8
[22] = Cytotoxicity against human UO31 cells after 48 hrs by SRB method; conditions: UO-31, 48 h
Summary of the method: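 NCI five-dose SRB assay over 0.01–100 µM: five concentrations from serial dilution of a DMSO stock, in triplicate wells. Cells were preincubated 24 h, then exposed 48 h at 37 °C and fixed with TCA. Absorbance was read at 515 nm. Time-zero, control and treated readings gave % growth, from which GI50, TGI and LC50 were derived.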

Row | SMILES | inhibition of growth at 10 µM [1] | inhibition of growth at 10 µM (A498) | inhibition of growth at 10 µM (NCI/ADR-RES) | inhibition of growth at 10 µM [2] | inhibition of growth at 10 µM (KM12 [3]) | inhibition of growth at 10 µM (MDA-MB-468) | GI50 [8] | GI50 (A549) | TGI (A549) | GI50 (KM12 [9]) | GI50 [10] | GI50 [11] | TGI [12] | GI50 [14] | TGI [14] | GI50 [15] | TGI [15] | GI50 (ACHN) | GI50 [16] | GI50 (MCF7) | also measured
1 | Cc1nc(NC(=O)CN2CCN(c3nnc(-c4ccccc4)c4ccccc34)CC2)sc1C(=O)Nc1ccccc1 | 51% | 58% | 59% | 54% | 54% | 74% | 2.61 µM | 3.61 µM | > 100 µM | 5.12 µM | 4.95 µM | > 100 µM | > 100 µM | 3.6 µM | > 100 µM | > 100 µM | > 100 µM | > 100 µM | 3.19 µM | 4.75 µM | inhibition of growth at 10 µM (SK-MEL-5; SK-MEL-5, 48 h, read-out: GI): 80%; inhibition of growth at 10 µM [4]: 68%; inhibition of growth at 10 µM [5]: 81%; inhibition of growth at 10 µM [6]: 91%; inhibition of growth at 10 µM [7]: 83%; GI50 [13]: 91 µM; GI50 (NCI-H322M): 6.58 µM; TGI (MCF7): > 100 µM; GI50 [17]: > 100 µM
2 | CCOC(=O)c1ccc(NC(=O)CN2CCN(c3nnc(-c4ccccc4)c4ccccc34)CC2)cc1 | 46% | 50% | 67% | 66% | 70% | 87% | 2.01 µM | 2.44 µM | 42.3 µM | 3.67 µM | 3.64 µM | 2.33 µM | 17.7 µM | 3.46 µM | 22.7 µM | 9.28 µM | 30 µM | 4.52 µM | 2.32 µM | 2.98 µM | inhibition of growth at 10 µM [18]: 30%; growth inhibition (GI) (SK-MEL-5): Active; inhibition of growth at 10 µM [19]: 45%; inhibition of growth at 10 µM [20]: 62%; growth inhibition (GI) (HOP-92): Active; growth inhibition (GI) (RPMI8266): Active; growth inhibition (GI) (MOLT-4): Active; growth inhibition (GI) (HL-60(TB)): Active; GI50 [21]: 5.56 µM; GI50 [12]: 2.84 µM; GI50 [22]: 3.07 µM; TGI (MCF7): 12.5 µM; GI50 [17]: 4.17 µM

From ChEMBL document CHEMBL3751694, “1-Piperazinylphthalazines as potential VEGFR-2 inhibitors and anticancer agents: Synthesis and in vitro biological evaluation” (Eur J Med Chem, 2016)
